Assay results taken from ChEMBL document CHEMBL1765023, “Acetyl analogs of combretastatin A-4: synthesis and biological studies” (Bioorg Med Chem, 2011).
Converted amounts (≈) assume the structure as drawn.

Tests used:
L1210 = assay: Cytotoxicity against mouse L1210 cells by MTT assay; assay type: functional, cell-based
B16 = assay: Cytotoxicity against mouse B16 cells by MTT assay; assay type: functional, cell-based
[1] = Induction of microtubule depolymerization in […] cells for 18 hrs by indirect immunofluorescence microscopic analysis; assay type: cell-based
How it was run: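 Uses A-10 cells, a non-transformed line that arrests in interphase under microtubule-targeting agents. Cells were treated for 18 h and interphase microtubules were visualized by indirect immunofluorescence microscopy, with vehicle-treated controls. Depolymerization was screened at concentrations below 30 µM. For EC50, a range of concentrations was tested, and EC50 is the concentration causing 50% loss of cellular microtubules by microscopy.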

[2] = Solubility of the compound in water by multiscreen solubility; assay type: physicochemical
How it was run: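 Aqueous solubility was measured with a modified Multiscreen Solubility filter-plate protocol. The assay ceiling is 500 µM, and two independent experiments were run.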

[3] = Ratio of EC50 for microtubule depolymerization in […] cells to IC50 for human MDA-MB-435 cells
Mus musculus [4] = assay: Toxicity in DBA2 mouse assessed as change in color, weight and size in liver at 75 mg/kg, ip QD administered on alternate days for 17 days measured on day 23 relative to control; assay type: organism-based; set-up: dose 75 mg/kg, route intraperitoneal; settings: in vivo, 408 h
How it was run: (§1)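 Healthy female DBA2 mice, 5–7 weeks old, five per group, received 75 mg/kg ip on days 1, 5, 9, 13 and 17. Vehicle was PET (PEG400/ethanol/Tween 80, 6:3:1), 5% glucose and DMSO, with final ethanol 15% and DMSO 10%. Controls received 100 µL vehicle. Body weight was measured every other day. At sacrifice on day 23, blood counts (hematocrit, WBC, granulocytes, platelets) and liver, kidney and spleen appearance and weight were assessed.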

Mus musculus [5] = assay: Toxicity in DBA2 mouse assessed as change in platelet count at 75 mg/kg, ip QD administered on alternate days for 17 days measured on day 23 relative to control; assay type: organism-based; set-up: dose 75 mg/kg, route intraperitoneal; settings: in vivo, 408 h; how it was run: as §1
Mus musculus [6] = assay: Toxicity in DBA2 mouse assessed as change in granulocyte count at 75 mg/kg, ip QD administered on alternate days for 17 days measured on day 23 relative to control; assay type: organism-based; set-up: dose 75 mg/kg, route intraperitoneal; settings: in vivo, 408 h; how it was run: as §1
Mus musculus [7] = assay: Toxicity in DBA2 mouse assessed as change in color, weight and size in spleen at 75 mg/kg, ip QD administered on alternate days for 17 days measured on day 23 relative to control; assay type: organism-based; set-up: dose 75 mg/kg, route intraperitoneal; settings: in vivo, 408 h; how it was run: as §1
Mus musculus [8] = assay: Toxicity in DBA2 mouse assessed as change in color, weight and size in kidney at 75 mg/kg, ip QD administered on alternate days for 17 days measured on day 23 relative to control; assay type: organism-based; set-up: dose 75 mg/kg, route intraperitoneal; settings: in vivo, 408 h; how it was run: as §1
Mus musculus [9] = assay: Toxicity in DBA2 mouse assessed as change in body weight at 75 mg/kg, ip QD administered on alternate days for 17 days measured on day 23 relative to control; assay type: organism-based; set-up: dose 75 mg/kg, route intraperitoneal; settings: in vivo, 408 h; how it was run: as §1
Mus musculus [10] = assay: Toxicity in DBA2 mouse assessed as change in hematocrit at 75 mg/kg, ip QD administered on alternate days for 17 days measured on day 23 relative to control; assay type: organism-based; set-up: dose 75 mg/kg, route intraperitoneal; settings: in vivo, 408 h; how it was run: as §1
Mus musculus [11] = assay: Toxicity in DBA2 mouse assessed as change in white blood count at 75 mg/kg, ip QD administered on alternate days for 17 days measured on day 23 relative to control; assay type: organism-based; set-up: dose 75 mg/kg, route intraperitoneal; settings: in vivo, 408 h; how it was run: as §1

SMILES	IC50 (L1210) [µM]	IC50 (B16) [µM]	further results
COc1ccc(/C=C(/C(C)=O)c2cc(OC)c(OC)c(OC)c2)cc1OC	37	42	–
COc1cc(/C(=C\c2ccc([N+](=O)[O-])cc2)C(C)=O)cc(OC)c1OC	18	18	–
COc1ccc(OC)c(/C=C(/C(C)=O)c2cc(OC)c(OC)c(OC)c2)c1	3.7	4	–
COc1cc(/C=C(/C(C)=O)c2cc(OC)c(OC)c(OC)c2)cc(OC)c1OC	7.2	23	–
COc1cc(/C(=C\c2ccc(Cl)cc2)C(C)=O)cc(OC)c1OC	5	7.4	–
COc1cc(/C(=C\c2ccc(Br)cc2)C(C)=O)cc(OC)c1OC	4	19	–
COc1cc(/C(=C\c2ccc(F)cc2)C(C)=O)cc(OC)c1OC	43	65	–
COc1ccccc1/C=C(/C(C)=O)c1cc(OC)c(OC)c(OC)c1	40	41	–
COc1ccc(/C=C(/C(C)=O)c2cc(OC)c(OC)c(OC)c2)cc1O[Si](C)(C)C(C)(C)C	0.18	5.1	–
COc1cc(/C(=C\c2cccc([N+](=O)[O-])c2)C(C)=O)cc(OC)c1OC	3.3	3.8	–
COc1cc(/C(=C\c2cccc(Br)c2)C(C)=O)cc(OC)c1OC	35	39	–
COc1cccc(/C=C(/C(C)=O)c2cc(OC)c(OC)c(OC)c2)c1	39	31	–
COc1cc(/C(=C\c2ccc(C#N)cc2)C(C)=O)cc(OC)c1OC	8	29	–
COc1ccc(/C=C(/C(C)=O)c2cc(OC)c(OC)c(OC)c2)cc1	0.38	7.3	EC50 [1]: 18.6 µM; solubility [2]: 319 µM (≈ 109 µg/mL); Ratio [3]: 53
COc1cc(/C(=C\c2ccccc2)C(C)=O)cc(OC)c1OC	5.4	25	–
COc1cc(/C(=C\c2ccc(C)cc2)C(C)=O)cc(OC)c1OC	0.36	2.9	Activity (Mus musculus [4]): Non-toxic; EC50 [1]: 5.6 µM; Activity (Mus musculus [5]): Non-toxic; solubility [2]: 443 µM (≈ 145 µg/mL); Activity (Mus musculus [6]): Non-toxic; Activity (Mus musculus [7]): Non-toxic; Activity (Mus musculus [8]): Non-toxic; Activity (Mus musculus [9]): Non-toxic; Activity (Mus musculus [10]): Non-toxic; Activity (Mus musculus [11]): Non-toxic; Ratio [3]: 59
COc1cc(/C(=C\c2ccc(Cl)c(Cl)c2)C(C)=O)cc(OC)c1OC	4	6.4	–
COc1cc(OC)c(/C=C(/C(C)=O)c2cc(OC)c(OC)c(OC)c2)c(OC)c1	3.7	> 100	–
COc1ccc(/C=C(/C(C)=O)c2cc(OC)c(OC)c(OC)c2)cc1[N+](=O)[O-]	3.1	3.8	–
